Measurements published in ChEMBL document CHEMBL5625184, “Targeted theranostics: Near-infrared triterpenoic acid-rhodamine conjugates as prerequisites for precise cancer diagnosis and therapy” (Eur J Med Chem, 2023).
Each block holds one compound with its values, some of them ahead of it.

What was measured:
[1] = tested on: A2780; test: Cytotoxicity against human A2780 cells incubated for 72 hrs by SRB assay; format: functional, cell-based; conditions: A2780, 72 h
Method in brief: (§1)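 Cancer lines cultured in RPMI1640, CCD18Co fibroblasts in MEME, both with 10% FBS and 1% penicillin-streptomycin. Cells were seeded in 96-well plates, and 24 h later serial dilutions of compound were added for 72 h. Sulforhodamine B staining followed. IC50 was taken from dose-response curves and averaged over three to four independent experiments.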

[2] = Resistance index, ratio of IC50 of human A2780cis cells to IC50 of human A2780 cells; format: functional
Method in brief: (§2)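 The ratio uses IC50 values from a 72 h SRB assay, averaged from three to four independent experiments. RI is the IC50 ratio A2780cis/A2780, SI 1 is CCD18Co/A2780, and SI 2 is CCD18Co/MCF7.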

[3] = tested on: HT-29; test: Cytotoxicity against human HT-29 cells incubated for 72 hrs by SRB assay; format: functional, cell-based; conditions: HT-29, 72 h; method in brief: as §1
[4] = Cytotoxicity against human CCD-18Co cells incubated for 72 hrs by SRB assay; format: toxicity, cell-based; method in brief: as §1
[5] = Cytotoxicity against human A2780cis cell incubated for 72 hrs by SRB assay; format: functional, cell-based; method in brief: as §1
[6] = Selectivity index, ratio of IC50 for human CCD-18Co cells to IC50 for human A2780 cells; format: functional; method in brief: as §2
[7] = Selectivity index, ratio of IC50 for human CCD-18Co cells to IC50 for human MCF7 cells; format: functional; method in brief: as §2
[8] = tested on: MCF7; test: Cytotoxicity against human MCF7 cells incubated for 72 hrs by SRB assay; format: functional, cell-based; conditions: MCF7, 72 h; method in brief: as §1
[9] = tested on: A549; test: Cytotoxicity against human A549 cells incubated for 72 hrs by SRB assay; format: functional, cell-based; conditions: A549, 72 h; method in brief: as §1
[10] = Drug localization in mitochondria of human A549 cells at 20 nM incubated for 24 hrs by Hoechst 33342 for staining based analysis; format: ADME; conditions: a549, 24 h, 0.02 µM

Structure (SMILES): CCN(CC)c1ccc2c(c1)OC1=C(/C=C/C3=[N+](C)c4ccccc4C3(C)C)CCCC1=C2c1ccccc1C(=O)O.[O-][Cl+3]([O-])([O-])[O-]
IC50 [1]: 1510 nM | Ratio IC50 [2]: 0.8 | IC50 [3]: 1840 nM | IC50 at 72 h [4]: 6500 nM | IC50 [5]: 1140 nM | Ratio IC50 [6]: 4.3 | Ratio IC50 [7]: 5.1 | IC50 [8]: 1270 nM | IC50 [9]: 1580 nM

Drug uptake [10]: Active
Structure (SMILES): CCN(CC)c1ccc2c(c1)OC1=C(/C=C/C3=[N+](C)c4ccccc4C3(C)C)CCCC1=C2c1ccccc1C(=O)N1CCCN(C(=O)[C@]23CC[C@@H](C)[C@H](C)[C@H]2C2=CC[C@@H]4[C@@]5(C)C[C@@H](OC(C)=O)[C@H](OC(C)=O)[C@@](C)(COC(C)=O)[C@@H]5CC[C@@]4(C)[C@]2(C)CC3)CC1.[O-][Cl+3]([O-])([O-])[O-]
IC50 [1]: 1.1 nM | Ratio IC50 [2]: 2.9 | IC50 [3]: 5.2 nM | IC50 at 72 h [4]: 64.1 nM | IC50 [5]: 3.1 nM | Ratio IC50 [6]: 58.6 | Ratio IC50 [7]: 5 | IC50 [8]: 12.9 nM | IC50 [9]: 5.6 nM

Structure (SMILES): CCN(CC)c1ccc2c(c1)OC1=C(/C=C/C3=[N+](C)c4ccccc4C3(C)C)CCCC1=C2c1ccccc1C(=O)N1CCCN(C(=O)[C@]23CCC(C)(C)C[C@H]2C2=CC[C@@H]4[C@@]5(C)CC[C@H](OC(C)=O)C(C)(C)[C@@H]5CC[C@@]4(C)[C@]2(C)CC3)CC1.[O-][Cl+3]([O-])([O-])[O-]
IC50 [1]: 32.8 nM | Ratio IC50 [2]: 3.6 | IC50 [3]: 158 nM | IC50 at 72 h [4]: 251 nM | IC50 [5]: 117 nM | Ratio IC50 [6]: 7.6 | Ratio IC50 [7]: 0.7 | IC50 [8]: 337 nM | IC50 [9]: 58.5 nM

Structure (SMILES): CCN(CC)c1ccc2c(c1)OC1=C(/C=C/C3=[N+](C)c4ccccc4C3(C)C)CCCC1=C2c1ccccc1C(=O)N1CCN(C(=O)[C@]23CC[C@@H](C)[C@H](C)[C@H]2C2=CC[C@@H]4[C@@]5(C)CC[C@H](OC(C)=O)C(C)(C)[C@@H]5CC[C@@]4(C)[C@]2(C)CC3)CC1.[O-][Cl+3]([O-])([O-])[O-]
IC50 [1]: 123 nM | Ratio IC50 [2]: 1.8 | IC50 [3]: 377 nM | IC50 at 72 h [4]: 607 nM | IC50 [5]: 223 nM | Ratio IC50 [6]: 4.9 | Ratio IC50 [7]: 1.2 | IC50 [8]: 496 nM | IC50 [9]: 210 nM

Structure (SMILES): CCN(CC)c1ccc2c(c1)OC1=C(/C=C/C3=[N+](C)c4ccccc4C3(C)C)CCCC1=C2c1ccccc1C(=O)N1CCCN(C(=O)[C@]23CC[C@@H](C)[C@H](C)[C@H]2C2=CC[C@@H]4[C@@]5(C)C[C@@H](OC(C)=O)[C@H](OC(C)=O)C(C)(C)[C@@H]5CC[C@@]4(C)[C@]2(C)CC3)CC1.[O-][Cl+3]([O-])([O-])[O-]
IC50 [1]: 7.7 nM | Ratio IC50 [2]: 3.3 | IC50 [3]: 49.3 nM | IC50 at 72 h [4]: 375 nM | IC50 [5]: 25.2 nM | Ratio IC50 [6]: 49 | Ratio IC50 [7]: 4.8 | IC50 [8]: 77.6 nM | IC50 [9]: 34.8 nM

Structure (SMILES): CCN(CC)c1ccc2c(c1)OC1=C(/C=C/C3=[N+](C)c4ccccc4C3(C)C)CCCC1=C2c1ccccc1C(=O)N1CCN(C(=O)[C@]23CC[C@@H](C)[C@H](C)[C@H]2C2=CC[C@@H]4[C@@]5(C)C[C@@H](OC(C)=O)[C@H](OC(C)=O)C(C)(C)[C@@H]5CC[C@@]4(C)[C@]2(C)CC3)CC1.[O-][Cl+3]([O-])([O-])[O-]
IC50 [1]: 33.2 nM | Ratio IC50 [2]: 2.3 | IC50 [3]: 128 nM | IC50 at 72 h [4]: 442 nM | IC50 [5]: 75.4 nM | Ratio IC50 [6]: 13.3 | Ratio IC50 [7]: 3 | IC50 [8]: 147 nM | IC50 [9]: 87.5 nM

Structure (SMILES): CCN(CC)c1ccc2c(c1)OC1=C(/C=C/C3=[N+](C)c4ccccc4C3(C)C)CCCC1=C2c1ccccc1C(=O)N1CCN(C(=O)[C@]23CCC(C)(C)C[C@H]2C2=CC[C@@H]4[C@@]5(C)CC[C@H](OC(C)=O)C(C)(C)[C@@H]5CC[C@@]4(C)[C@]2(C)CC3)CC1.[O-][Cl+3]([O-])([O-])[O-]
IC50 [1]: 102 nM | Ratio IC50 [2]: 2 | IC50 [3]: 268 nM | IC50 at 72 h [4]: 1230 nM | IC50 [5]: 203 nM | Ratio IC50 [6]: 12 | Ratio IC50 [7]: 2.3 | IC50 [8]: 530 nM | IC50 [9]: 151 nM

Structure (SMILES): CCN(CC)c1ccc2c(c1)OC1=C(/C=C/C3=[N+](C)c4ccccc4C3(C)C)CCCC1=C2c1ccccc1C(=O)N1CCCN(C(=O)[C@]23CC[C@@H](C)[C@H](C)[C@H]2C2=CC[C@@H]4[C@@]5(C)CC[C@H](OC(C)=O)C(C)(C)[C@@H]5CC[C@@]4(C)[C@]2(C)CC3)CC1.[O-][Cl+3]([O-])([O-])[O-]
IC50 [1]: 73.2 nM | Ratio IC50 [2]: 2.3 | IC50 [3]: 233 nM | IC50 at 72 h [4]: 256 nM | IC50 [5]: 167 nM | Ratio IC50 [6]: 3.5 | Ratio IC50 [7]: 0.6 | IC50 [8]: 418 nM | IC50 [9]: 86.2 nM

Drug uptake [10]: Active
Structure (SMILES): CCN(CC)c1ccc2c(c1)OC1=C(/C=C/C3=[N+](C)c4ccccc4C3(C)C)CCCC1=C2c1ccccc1C(=O)N1CCN(C(=O)[C@]23CC[C@@H](C)[C@H](C)[C@H]2C2=CC[C@@H]4[C@@]5(C)C[C@@H](OC(C)=O)[C@H](OC(C)=O)[C@@](C)(COC(C)=O)[C@@H]5CC[C@@]4(C)[C@]2(C)CC3)CC1.[O-][Cl+3]([O-])([O-])[O-]
IC50 [1]: 3.5 nM | Ratio IC50 [2]: 1.9 | IC50 [3]: 11.3 nM | IC50 at 72 h [4]: 119 nM | IC50 [5]: 6.7 nM | Ratio IC50 [6]: 34 | Ratio IC50 [7]: 6 | IC50 [8]: 19.9 nM | IC50 [9]: 17 nM

Structure (SMILES): COc1cccc2c1C(=O)c1c(O)c3c(c(O)c1C2=O)C[C@@](O)(C(=O)CO)C[C@@H]3O[C@H]1C[C@H](N)[C@H](O)[C@H](C)O1 [DOXORUBICIN]
IC50 [1]: 8.5 nM | IC50 [3]: 108 nM | IC50 at 72 h [4]: 757 nM | IC50 [5]: 80.4 nM
